The values that follow come from ChEMBL document CHEMBL4715831, “Design and synthesis of 2-((1H-indol-3-yl)thio)-N-phenyl-acetamides as novel dual inhibitors of respiratory syncytial virus and influenza virus A” (Eur J Med Chem, 2020).

Series [1] can be described thus: Cytotoxicity against human HEp-2 cells assessed as reduction in cell viability measured after 48 hrs by MTS assay. It counts as cell-based. A digest of the protocol: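 HEp-2 cells plated; after 24 h, compound added and cells incubated 48 h. MTS (2 mg/ml) then added for 3 h at 37 °C in 5% CO2 and absorbance read at 490 nm. Untreated control set as 100%.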
Series [2] has as its system Respiratory syncytial virus. The series can be described thus: Antiviral activity against GFP-fused wild-type RSV subgroup A Long infected in human HEp-2 cells at 50 uM measured 24 to 72 hrs post infection by fluorescence assay relative to control. It counts as functional. The note with it: time 24-72 hrs.
The test system of series [3] is Respiratory syncytial virus. In words: Antiviral activity against GFP-fused wild-type RSV subgroup A Long infected in human HEp-2 cells measured 24 to 72 hrs post infection by fluorescence assay. It counts as functional, cell-based. A digest of the protocol:
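HEp-2 cells plated, then after 24 h infected with RSV-mGFP using 3-fold serially diluted inocula starting from 3 × 10^4 pfu/well. Compounds came from a 100 mM DMSO stock, diluted as indicated. RFU read at 479/517 nm at 24, 48 and 72 h post-infection, with non-infected cells as background. Mean ± SD of at least three experiments.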

A short description of series [4]: Safety index, ratio of CC50 for human HEp-2 cells to EC50 for GFP-fused wild-type RSV subgroup A long infected in human HEp-2 cells. It is filed as toxicity, cell-based. Particulars: read-out: Ratio CC50/EC50.
Series [5] in a line: Cytotoxicity against human HEp-2 cells assessed as cell viability at 50 uM measured after 48 hrs by MTS assay relative to control. It counts as cell-based. Particulars: read-out: Activity.
Series [6] concerns Influenza A virus. In words: Antiviral activity against Influenza A virus A/WSN/33(H1N1) infected in human HEK293T cells measured after 24 hrs by Gaussia luciferase reporter gene method. It is filed as functional, organism-based. Particulars: A/WSN/1933(H1N1); for EC50: HEK-293T. A digest of the protocol:
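HEK293T cells carrying a Gaussia luciferase reporter that is activated by IAV, infected with A/WSN/33 (H1N1) for 1 h at room temperature, then cultured 24 h at 37 °C with serially diluted compound. Supernatant Gluc read with coelenterazine-h (16.7 μM in PBS) as 0.5-s photon counts. Normalized to control set as 100%; ribavirin positive control; three experiments.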

Series [7] has as its system Influenza A virus. The series can be described thus: Antiviral activity against Influenza A virus A/WSN/33(H1N1) infected in MDCK cells measured after 24 hrs by Gaussia luciferase reporter gene method. It is filed as functional, organism-based. The note with it: A/WSN/1933(H1N1). A digest of the protocol:
(§1)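 MDCK cells infected with IAV A/WSN/33 (H1N1) or H3N2 for 1 h at room temperature, then cultured in fresh DMEM with serially diluted compound for 24 h at 37 °C. Gluc activity in the medium read with coelenterazine-h (16.7 μM in PBS). Normalized to control set as 100%; ribavirin positive control; mean ± SD of three experiments.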

Series [8] in a line: Safety index, ratio of CC50 for HEK293T cells to EC50 for antiviral activity against Influenza A virus A/WSN/33(H1N1) infected in human HEK293T cells. It is filed as toxicity, cell-based. The note with it: read-out: Ratio CC50/EC50.
Series [9] deals with Influenza A virus. In words: Antiviral activity against Influenza A virus A/WSN/33(H1N1) infected in HEK293T cells assessed as relative fluorescence intensity at 20 uM pretreated for 2 hrs followed by viral infection and measured after 24 hrs by Gaussia luciferase reporter gene method. It counts as functional, A/WSN/1933(H1N1). The note with it: time 26 hrs. A digest of the protocol:
(§2)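 Time-of-addition assay: compound at 20 μM added before infection or at infection (0 h) in HEK293T-Gluc cells infected with A/WSN/33 (H1N1). Supernatant Gaussia luciferase measured after 24 h with coelenterazine-h. Values normalized to the DMSO control, set as 100%; ribavirin positive control. Mean ± SD, three independent experiments.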

The nature of series [10]: Cytotoxicity against HEK293T cells assessed as reduction in cell viability measured after 48 hrs by CCK8 assay. The note with it: human. It counts as cell-based, HEK-293T. A digest of the protocol: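 293T cells treated for 48 h with six compound concentrations from 12.5 to 200 μM, with DMSO-only cells as control. CCK-8 then added for 1 h at 37 °C and OD read at 450 nm. Mean ± SD of three experiments.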

Series [11] in a line: Antiviral activity against H3N2 infected in MDCK cells measured after 24 hrs by Gaussia luciferase reporter gene method. It is filed as functional, cell-based, H3N2 subtype. Particulars: Influenza A virus. A digest of the protocol:
as §1

Series [12] deals with Influenza A virus. In words: Antiviral activity against Influenza A virus A/WSN/33(H1N1) infected in HEK293T cells assessed as inhibition of viral replication at 20 uM pretreated for 2 hrs followed by viral infection and measured after 24 hrs by Gaussia luciferase reporter gene method relative to control. It counts as functional. Particulars: A/WSN/1933(H1N1), HEK-293T, time 26 hrs. A digest of the protocol:
as §2

For series [13], the system named is Influenza A virus. The series can be described thus: Antiviral activity against Influenza A virus A/WSN/33(H1N1) infected in human HEK293T cells assessed as inhibition of viral replication at 10 uM measured after 24 hrs by Gaussia luciferase reporter gene method relative to control. It is filed as functional. The note with it: A/WSN/1933(H1N1), HEK-293T.
Series [14] has as its system Influenza A virus. The series can be described thus: Antiviral activity against Influenza A virus A/WSN/33(H1N1) infected in HEK293T cells co-transfected with NP/PA/PB1/PB2 complex assessed as inhibition of viral replication after 24 hrs by mini-genome replicon system based luciferase assay. It counts as functional, organism-based. Particulars: A/WSN/1933(H1N1); for EC50: HEK-293T. A digest of the protocol: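 Minigenome assay: vRNA transcription read as luciferase activity 24 h after transfection. Normalized to control set as 100%. Mean ± SD of three independent experiments.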

The test system of series [15] is Influenza A virus. The series can be described thus: Antiviral activity against Influenza A virus A/WSN/33(H1N1) infected in HEK293T cells assessed as inhibition of viral replication at 20 uM measured after 24 hrs by Gaussia luciferase reporter gene method relative to control. It is filed as functional. Particulars: A/WSN/1933(H1N1), HEK-293T. A digest of the protocol:
as §2

Series [16] concerns Influenza A virus. The series can be described thus: Antiviral activity against Influenza A virus A/WSN/33(H1N1) infected in HEK293T cells assessed as relative fluorescence intensity at 20 uM measured after 24 hrs by Gaussia luciferase reporter gene method. It counts as functional, A/WSN/1933(H1N1). A digest of the protocol:
as §2

Series [17] concerns Respiratory syncytial virus. In words: Antiviral activity against GFP-fused wild-type RSV subgroup A Long infected in human HEp-2 cells assessed as relative fluorescence intensity at 20 uM pretreated for 1 hr followed by viral infection measured 24 to 72 hrs post infection by fluorescence assay. It counts as functional, Respiratory syncytial virus type A. Particulars: time 24-73 hrs. A digest of the protocol:
(§3)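 HEp-2 cells exposed to compound at 20 μM 1 h before RSV-mGFP infection (−1 h). GFP fluorescence read at 479/517 nm at 24, 48 and 72 h post-infection. Signal normalized to the DMSO control, set as 1; ribavirin was the positive control. Mean ± SD, three independent experiments.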

In series [18] the test system is Respiratory syncytial virus. In words: Antiviral activity against GFP-fused wild-type RSV subgroup A Long infected in human HEp-2 cells assessed as relative fluorescence intensity at 20 uM measured 24 to 72 hrs post infection by fluorescence assay. It counts as functional, Respiratory syncytial virus type A. A digest of the protocol:
(§4)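 RSV-mGFP infection of HEp-2 cells with compound at 20 μM added at the time of infection (0 h). Fluorescence read at excitation 479 nm and emission 517 nm at 24, 48 and 72 h post-infection. Values normalized to the DMSO control, set as 1; ribavirin was the positive control. Mean ± SD of three independent experiments.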

In series [19] the test system is Respiratory syncytial virus. The series can be described thus: Antiviral activity against GFP-fused wild-type RSV subgroup A Long infected in human HEp-2 cells assessed as reduction in viral infection at 20 uM measured 24 to 72 hrs post infection by fluorescence assay relative to control. It counts as functional, Respiratory syncytial virus type A. Further details: scale not given: the % may be the effect or the level left. Particulars: time 24-72 hrs. A digest of the protocol: as §4

For series [20], the system named is Respiratory syncytial virus. The series can be described thus: Antiviral activity against GFP-fused wild-type RSV subgroup A Long infected in human HEp-2 cells assessed as reduction in viral infection at 20 uM pretreated for 1 hr followed by viral infection measured 24 to 72 hrs post infection by fluorescence assay relative to control. It counts as functional, Respiratory syncytial virus type A. Details: scale not given: the % may be the effect or the level left. The note with it: time 24-73 hrs. A digest of the protocol: as §3

For `CCOc1ccccc1NC(=O)CSc1c[nH]c2ccccc12`, the CC50 at 48 h in [1] stood at 20.7 µM. This compound also returned an inhibition at 50 µM in series [2] of 83.2%. The compound also gave an EC50 in series [3] of 11.8 µM. In addition, the selectivity ratio in series [4] amounted to 1.76. The viability at 48 h, 50 µM in [5] came out at 65.2%.
As for `O=C(CSc1c[nH]c2ccccc12)Nc1ccc(Cl)c(Cl)c1`, the CC50 at 48 h in [1] stood at 37.5 µM. The compound further gave an inhibition at 50 µM in series [2] of 77.1%. In [3], it took 32.7 µM to reach a half-maximal effect (EC50). Moreover, in series [4], the selectivity ratio turned out to be 1.15. Further, the viability at 48 h, 50 µM in series [5] worked out at 81.8%.
With `CCOc1ccccc1NC(=O)CSc1c[nH]c2c(Br)c(OC)ccc12`, the 50% cytotoxic concentration (CC50) at 48 h in series [1] was 9.65 µM; in series [10], over 100 µM. Moreover, the Activity result in series [6] and in [3] was “Dose-dependent effect” each time. The EC50 in series [6] was determined as 1.9 µM; in [7], 3.25 µM; in [3] it was 2.92 µM; in [11], 1.5 µM; in series [14] it was 3.89 µM. The selectivity ratio in [8] is over 52.6; in series [4], 3.3. The RFU in series [9] is on record as 0.14; in [16], 0.28. Moreover, the inhibition at 20 µM in series [12] and in series [15] was 99.7% throughout. The inhibition at 10 µM in series [13] was over 85%. In addition, the inhibition entry in series [14] is “Dose-dependent effect”.
Consider `CCOc1ccccc1NC(=O)CSc1c[nH]c2cc(Cl)ccc12`, for which the figures for the CC50 at 48 h in series [1] and in [10] were 29.9 µM and over 100 µM, respectively. Also, the Activity entry in series [6] and in series [3] was “Dose-dependent effect” each time. Also, the EC50 in series [6] was determined as 1.53 µM; in series [7], 2.42 µM; in series [3], 5.58 µM; in series [11], 1.58 µM; in series [14], 1.98 µM. Moreover, the results for the selectivity ratio in [8] and in series [4] were over 65.4 and 5.36, respectively. The values for the RFU in [9] and in series [16] were 0.14 and 0.22, respectively. Besides, the inhibition at 20 µM in series [12] and in series [15] was 99.7% in each case. Also, the inhibition at 10 µM in series [13] was over 85%. The inhibition result in series [14] is “Dose-dependent effect”.
Turning to `Cn1cc(SCC(=O)Nc2ccc(Cl)c(Cl)c2)c2ccccc21`, the CC50 at 48 h in series [1] was 30.5 µM; in [10], over 100 µM. Besides, the values for the EC50 in [6] and in [3] were 0.64 µM and 12.5 µM, respectively. In addition, the results for the selectivity ratio in series [8] and in series [4] were over 156 and 2.45, respectively. Moreover, the inhibition at 10 µM in series [13] was over 85%.
As for `NC(=O)c1ncn([C@@H]2O[C@H](CO)[C@@H](O)[C@H]2O)n1` [RIBAVIRIN], the RFU turned out to be 0.04 in [17] and 0.67 in [9]. The CC50 at 48 h is 274 µM in series [1] and over 100 µM in [10]. For the same compound, the 50% effective concentration (EC50) in [6] worked out at 25.1 µM; in series [7], 16 µM; in series [3], 15.8 µM; in series [11], 20.5 µM. Further, the values for the selectivity ratio in series [8] and in series [4] were over 3.99 and 17.3, respectively.
`Cn1cc(SCC(=O)Nc2c(Cl)cccc2Cl)c2ccccc21`: the CC50 at 48 h was 23.7 µM in series [1] and over 100 µM in [10]. Besides, the Activity result in [6] was “Dose-dependent effect”. Further, the EC50 in series [6] is 3.5 µM; in series [7], 1.75 µM; in series [3] it was 17.3 µM; in series [11], 1.5 µM. In addition, the selectivity ratio was over 28.6 in series [8] and 1.37 in [4]. Further, the inhibition at 10 µM in series [13] is over 85%.
Take `CCOc1ccccc1NC(=O)CSc1c[nH]c2ccc(OC)cc12`: the RFU in series [17] amounted to 0.06; in series [18], 0.11. Further, the half-maximal cytotoxic concentration (CC50) at 48 h is 1830 µM in [1] and over 100 µM in series [10]. Besides, the Activity entry in series [6] is “Dose-dependent effect”; in series [3], “Dose-dependent effect”; in series [19], 99.89%; in [20], 99.4%. Moreover, the values for the EC50 in series [6] and in series [3] were 1.27 µM and 4.82 µM, respectively. For the same compound, the selectivity ratio in series [8] was over 79.4; in series [4], 379. For the same compound, in series [13], the inhibition at 10 µM is over 85%.
